The text below walks through data of ChEMBL document CHEMBL4513216, “Probing the Open Global Health Chemical Diversity Library for Multistage-Active Starting Points for Next-Generation Antimalarials” (ACS Infect Dis, 2020).

This series in a line: Toxicity liver stage against HepG2, at 10uM. Format: cell-based. Details: test concentration 10 uM, cell line HepG2-A16-CD81EGFP. The conditions noted are these: human, HepG2-A16-CD81EGFP cells; read-out: INHIBITION
The method, boiled down:
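Uninfected HepG2-A16-CD81EGFP cells, 3 × 10^3 per well, 1536-well, plated on prespotted compound at 10 μM final, parasite-free screening media added to match infected plates; puromycin 10 μM positive, DMSO 0.5% negative; run in parallel with 48 h PbLuc assay at 37 °C, 5% CO2; viability by CellTiter-Glo luminescence, normalized to controls.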
For `COc1cccc(CNC[C@H]2COCc3nc4cccnc4n32)n1`, the cytotoxicity at 10 µM is -1.57%.
In the case of `CN1CCN2C(=O)N(C3CCOCC3)C[C@H]2C1`, the cytotoxicity at 10 µM was 0.523%.
The figure for `O=C(c1ccccn1)N1C[C@@H]2OCC(=O)N(CC3CCCCC3)[C@@H]2C1` is -2.86%; for `CC(=O)N1CCN(CCNC(=O)c2nc3ccccc3c(=O)[nH]2)CC1` it is 6.45%; for `O=C(Cc1ccc(Cl)s1)Nc1ccc2c(c1)C(=O)NC2=O` it is -7.19%.
With `Cc1cccc(S(=O)(=O)NCC2CCN(c3cnccn3)CC2)c1` the figure was 7.99%; with `O=C1CN(C(=O)c2nnn(-c3ccc(C(F)(F)F)cc3)n2)CCN1`, -2.77%; with `CCN1CCNC(=O)C12CCN(S(=O)(=O)c1ccccc1)CC2`, 0.464%.
As to `CC(=O)N1CCC2(CC1)CN(C(=O)c1cccc3[nH]ccc13)CCO2`, the cytotoxicity at 10 µM was -149%.
For the compound `O=C(c1ccc[nH]1)N1Cc2nccn2CC(Cn2ncccc2=O)C1` (configuration not stated), the cytotoxicity at 10 µM was found to be 3.66%.
For `Cc1nc(Nc2ccc(Cl)cn2)sc1C(=O)NC(C)C`, the cytotoxicity at 10 µM amounted to 14%.
Take `COCCn1ccc(=O)c(OCC(=O)Nc2ccccc2)c1C`: the cytotoxicity at 10 µM stood at 3.72%.
On to `O=C(c1cc2c(s1)CCC2)N1CCCC(c2cnccn2)C1` (configuration not stated), for which the cytotoxicity at 10 µM is -1.67%.
Turning to `CCc1c(C)noc1-c1cnc(NC2CC2)nc1-c1cnc(C)cn1`, the cytotoxicity at 10 µM was -29%.
As for `NC(=O)C1Cc2ccccc2CN1CCC(=O)N1CCc2ccccc21` (configuration not stated), the cytotoxicity at 10 µM is -4.23%.
The figure for `CN(Cc1cc(Br)cn1C)C(=O)Cc1cccnc1` is -4.18%; for `Cc1ccc(C(NC(=O)CCNC(=O)c2ccoc2)C(F)(F)F)cc1` (configuration not stated) it is 9.49%; for `O=C(c1coc(-c2ccccc2)n1)N1CCCCC1` it is 11.2%.
As for `CCN(Cc1ccco1)C(C)c1nc(C)no1` (configuration not stated), the cytotoxicity at 10 µM was -10.1%.
With `COc1ccnc(NC(Cc2ccccc2)C(N)=O)n1` (configuration not stated) the figure was 20.7%; with `CCOc1ccc(CNC(C)c2c(C)nn(C)c2C)cc1` (configuration not stated), -0.00326%.
With `CCN(CC1CCOC1)C(=O)c1nc(-c2ccco2)sc1C` (configuration not stated) the figure was -0.238%; with `O=C(CS(=O)(=O)c1ccc(Cl)cc1)NC1CCCc2ccccc21` (configuration not stated), 1.03%; with `Cc1cc(NCc2csc(-c3ccsc3)n2)no1`, -0.912%.
For `CCC(C)NC(=O)c1ccc(CNC(=O)CC(C)(C)C)cc1` (configuration not stated), the cytotoxicity at 10 µM was 10%.
With `Cc1ncccc1CNc1ccc(OCCO)nc1` the figure was -1.78%; with `Cc1cnn(CC2CCCN2Cc2cc(=O)n3c(C)csc3n2)c1` (configuration not stated), -2.11%; with `CCn1nc2c(cc1=O)CN(CC(=O)Nc1cc(C(C)C)no1)CC2`, -5.46%.
The figure for `CC1CCCN(C(=O)CCNS(=O)(=O)c2cccnc2)C1` (configuration not stated) is -11%.
For `COc1ccc(NC(=O)CSc2nc(C)c(C)c(C)c2C#N)cn1`, the cytotoxicity at 10 µM is -0.82%.
Take `c1cc(CNc2nnc(Cc3ccsc3)o2)cs1`: the cytotoxicity at 10 µM is 0.369%.
With `CS(=O)(=O)c1cccc(S(=O)(=O)NCCCN2CCNC(=O)C2)c1` the figure was -5.87%.
Regarding `Cc1csc(NC(=O)C2(C)CCCO2)n1` (configuration not stated), the cytotoxicity at 10 µM was -2.54%.
With `O=C1NC(c2cnc(C3CCC3)s2)Nc2ccccc21` (configuration not stated) the figure was -3.95%; with `CNC(=O)NC(=O)COc1c(C(C)=O)ccc(Cl)c1Cl`, 26.6%; with `O=C(c1ccnc(NC2CC2)c1)N1CCCC1c1cccc(Br)c1` (configuration not stated), -6.58%.
With `CN(CCc1cccs1)C(=O)Nc1cccc(S(C)(=O)=O)c1`, the cytotoxicity at 10 µM is -8.77%.
The figure for `CC(C)C(C)(O)CNC(=O)Nc1ccccn1` (configuration not stated) is 4.77%; for `Cc1ccc(CNc2cnn(CC(F)F)c2)cc1C` it is -0.71%.
With `O=C(Nc1ccccn1)C1CC(=O)N(Cc2ccccn2)C1` (configuration not stated) the figure was 2.84%; with `c1cc(-c2cc(C3CCN(Cc4cncnc4)C3)ccn2)ccn1` (configuration not stated), -0.969%.
With `Cc1occc1C(=O)Nc1ccc(C(=O)NC[C@H]2CCCN2)cc1`, the cytotoxicity at 10 µM was -10.6%.
The figure for `O=C(Nc1nncs1)N1CCCN(C2CCCC2)CC1` is -4.31%.
For `Cc1cc(C(=O)NCCc2cn3nc(C)sc3n2)c(C)o1`, the cytotoxicity at 10 µM stood at 5.68%.
The figure for `COc1cccc(-n2cc(-c3ccnc(N[C@@H](CO)C(C)C)n3)cn2)c1` is -1.15%; for `C[C@@H]1CN(C2(C(=O)N(C)C)Cc3ccccc3C2)C[C@H](C)O1` it is -5.19%.
The figure for `CCc1ccc2nc(C)cc(C(=O)N[C@@H]3CNC[C@H]3O)c2c1` is -11%.
For `O=C(c1cc(-c2ccco2)nc2c(Cl)cccc12)N1CCS(=O)(=O)CC1`, the cytotoxicity at 10 µM is -1.99%.
`CCn1c(C2CCCN(Cc3cc(F)ccc3OC)C2)nn(C)c1=O` (configuration not stated): the cytotoxicity at 10 µM is -4.12%.
The figure for `COc1ccccc1Oc1ncccc1CNC(=O)[C@H](N)CC(C)(C)C` is -1.73%; for `O=C(Nc1cnn(CC(=O)N2CCCCO2)c1)c1ccccn1` it is -0.0294%.
Take `CCc1nc(C)c(CN2CCCC(c3nn(C)c(=O)n3CC)C2)[nH]1` (configuration not stated): the cytotoxicity at 10 µM is -7.77%.
With `Cc1ccc2c(c1)c(CNC(=O)C1CCN(CC(N)=O)CC1)nn2C` the figure was -3.17%; with `CN(Cc1ccco1)C(=O)[C@@]12CNC[C@@H]1CN(C1CCCC1)C2`, 3.75%.
For the compound `COc1ccccc1[C@@H]1CN(Cc2cnn(C)c2C)C[C@H]1C(=O)O`, the cytotoxicity at 10 µM is -3.53%.
With `CC(C)(C)n1cc(C2=CCN(CCNC(=O)c3ccccc3)CC2)cn1` the figure was -0.262%.
On to `Cc1cnc(CNCc2cnc(-c3ccccc3C)s2)cn1`, for which the cytotoxicity at 10 µM was -0.37%.
For `COc1ncccc1-c1nc(-c2ccccn2)nn1C1CCS(=O)(=O)C1` (configuration not stated), the cytotoxicity at 10 µM was -6.1%.
In the case of `Fc1cnccc1CN1CCC2(CCNCC2)C1`, the cytotoxicity at 10 µM is -123%.
The figure for `CCCn1ncc(C(=O)N(CCOC)Cc2c(C)nn(CC)c2C)c1C` is -4.97%; for `CC(C)Cc1cc(CNC(=O)C2CCCN(Cc3ccco3)C2)no1` (configuration not stated) it is 3.11%; for `O=C(Nc1cccc(-c2cscn2)c1)N1CCC2(CC1)CC(O)CO2` (configuration not stated) it is -3.13%.
As for `CCc1ccc2nc(C)cc(C(=O)N[C@@H]3CCCNC3)c2c1`, the cytotoxicity at 10 µM is -5.09%.
Turning to `O=C(CS(=O)(=O)Cc1ccc(F)cc1)NC1CCCCNC1=O` (configuration not stated), the cytotoxicity at 10 µM is -0.252%.
Turning to `COCCc1noc(CN2CCOC(Cn3cc(C)cn3)C2)n1` (configuration not stated), the cytotoxicity at 10 µM is -4.18%.
Consider `COc1cccc(CC(=O)N2CCN(C)c3ncccc3C2)c1`, for which the cytotoxicity at 10 µM stood at 2.33%.
The figure for `CCN1CCN(C)C2(CCN(Cc3ccc(C)o3)CC2)C1=O` is -7.1%.
Consider `Cn1c2c(ccc1=O)CCN(Cc1ccoc1)CC2`, for which the cytotoxicity at 10 µM is -153%.
The figure for `O=C(Nc1cccc(C(=O)OCC2CCCN2)c1)c1ccoc1` (configuration not stated) is -3.06%.
With `COCc1nn(CC2CC2)c2c1CN(Cc1cccs1)CC2`, the cytotoxicity at 10 µM came out at 0.994%.
On to `CC(C)c1cc(C(=O)N2C[C@@H]3CC[C@H]2CN(Cc2cscn2)C3)no1`, for which the cytotoxicity at 10 µM worked out at 1.27%.
In the case of `CNc1nc2cn(-c3cccc(OC)c3)c(=O)c-2c[nH]1`, the cytotoxicity at 10 µM was 6.04%.
